Experimental data as given in ChEMBL document CHEMBL1141056, “Aqua mediated synthesis of substituted 2-amino-4H-chromenes and in vitro study as antibacterial agents” (Bioorg Med Chem Lett, 2005).

Experiments:
Assay type in all cases: functional, organism-based
Pseudomonas aeruginosa [1] = test: Antibacterial activity against Pseudomonas aeruginosa (ATCC 27853) at concentration 1.0 uM/ml in dimethylformamide, + = resistant
Method in brief: (§1)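 Broth microdilution MIC per NCCLS standard protocol. Compounds dissolved in DMF and doubling-diluted in Mueller Hinton broth across 0.5–128 µg/ml; ampicillin run alongside. Inoculum adjusted to McFarland 0.5 and diluted to approx. 5×10^5 cfu/ml final per well. Plates held overnight at 37 °C. Growth scored per concentration: + resistant, − susceptible. Each plate carried broth+inoculum and broth-only control wells.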

Staphylococcus aureus [2] = test: Antibacterial activity against Staphylococcus aureus (ATCC 25923) at concentration 0.5 uM/ml in dimethylformamide, + = resistant; method in brief: as §1
Escherichia coli [3] = test: Antibacterial activity against Escherichia coli (ATCC 25922) at concentration 4.0 uM/ml in dimethylformamide, + = resistant; method in brief: as §1
Escherichia coli [4] = test: Antibacterial activity against Escherichia coli (ATCC 25922) at concentration 8.0 uM/ml in dimethylformamide, + = resistant; method in brief: as §1
Staphylococcus aureus [5] = test: Antibacterial activity against Staphylococcus aureus (ATCC 25923) at concentration 16.0 uM/ml in dimethylformamide, + = resistant; method in brief: as §1
Staphylococcus aureus [6] = test: Antibacterial activity against Staphylococcus aureus (ATCC 25923) at concentration 2.0 uM/ml in dimethylformamide, + = resistant; method in brief: as §1
Escherichia coli [7] = test: Antibacterial activity against Escherichia coli (ATCC 25922) at concentration 1.0 uM/ml in dimethylformamide, + = resistant; method in brief: as §1
Escherichia coli [8] = test: Antibacterial activity against Escherichia coli (ATCC 25922) at concentration 32.0 uM/ml in dimethylformamide, + = resistant; method in brief: as §1
Escherichia coli [9] = test: Antibacterial activity against Escherichia coli (ATCC 25922) at concentration 2.0 uM/ml in dimethylformamide, + = resistant; method in brief: as §1
Staphylococcus aureus [10] = test: Antibacterial activity against Staphylococcus aureus (ATCC 25923) at concentration 1.0 uM/ml in dimethylformamide, + = resistant; method in brief: as §1
Escherichia coli [11] = test: Antibacterial activity against Escherichia coli (ATCC 25922) at concentration 16.0 uM/ml in dimethylformamide, + = resistant; method in brief: as §1
Staphylococcus aureus [12] = test: Antibacterial activity against Staphylococcus aureus (ATCC 25923) at concentration 4.0 uM/ml in dimethylformamide, + = resistant; method in brief: as §1
Pseudomonas aeruginosa [13] = test: Antibacterial activity against Pseudomonas aeruginosa (ATCC 27853) at concentration 8.0 uM/ml in dimethylformamide, + = resistant; method in brief: as §1
Staphylococcus aureus [14] = test: Antibacterial activity against Staphylococcus aureus (ATCC 25923) at concentration 32.0 uM/ml in dimethylformamide, + = resistant; method in brief: as §1
Pseudomonas aeruginosa [15] = test: Antibacterial activity against Pseudomonas aeruginosa (ATCC 27853) at concentration 2.0 uM/ml in dimethylformamide, + = resistant; method in brief: as §1
Staphylococcus aureus [16] = test: Antibacterial activity against Staphylococcus aureus (ATCC 25923) at concentration 64.0 uM/ml in dimethylformamide, + = resistant; method in brief: as §1
Pseudomonas aeruginosa [17] = test: Antibacterial activity against Pseudomonas aeruginosa (ATCC 27853) at concentration 0.5 uM/ml in dimethylformamide, + = resistant; method in brief: as §1
Escherichia coli [18] = test: Antibacterial activity against Escherichia coli (ATCC 25922) at concentration 64.0 uM/ml in dimethylformamide, + = resistant; method in brief: as §1
Pseudomonas aeruginosa [19] = test: Antibacterial activity against Pseudomonas aeruginosa (ATCC 27853) at concentration 4.0 uM/ml in dimethylformamide, + = resistant; method in brief: as §1
Escherichia coli [20] = test: Antibacterial activity against Escherichia coli (ATCC 25922) at concentration 0.5 uM/ml in dimethylformamide, + = resistant; method in brief: as §1
Pseudomonas aeruginosa [21] = test: Antibacterial activity against Pseudomonas aeruginosa (ATCC 27853) at concentration 16.0 uM/ml in dimethylformamide, + = resistant; method in brief: as §1
Pseudomonas aeruginosa [22] = test: Antibacterial activity against Pseudomonas aeruginosa (ATCC 27853) at concentration 32.0 uM/ml in dimethylformamide, + = resistant; method in brief: as §1
Staphylococcus aureus [23] = test: Antibacterial activity against Staphylococcus aureus (ATCC 25923) at concentration 8.0 uM/ml in dimethylformamide, + = resistant; method in brief: as §1
Pseudomonas aeruginosa [24] = test: Antibacterial activity against Pseudomonas aeruginosa (ATCC 27853) at concentration 64.0 uM/ml in dimethylformamide, + = resistant; method in brief: as §1
Staphylococcus aureus [25] = test: Antibacterial activity against Staphylococcus aureus (ATCC 25923)i at concentration 32.0 uM/ml in dimethylformamide, + = resistant; method in brief: as §1

Measured: MIC

N#CC1=C(N)Oc2cc(O)ccc2C1n1ccc2ccccc21 (centres undefined)
Resistant: Pseudomonas aeruginosa [1] | Staphylococcus aureus [2] | Escherichia coli [3] | Escherichia coli [4] | Staphylococcus aureus [5] | Staphylococcus aureus [6] | Escherichia coli [7] | Escherichia coli [8] | Escherichia coli [9] | Staphylococcus aureus [10] | Escherichia coli [11] | Staphylococcus aureus [12] | Pseudomonas aeruginosa [13] | Staphylococcus aureus [14] | Pseudomonas aeruginosa [15] | Staphylococcus aureus [16] | Pseudomonas aeruginosa [17] | Escherichia coli [18] | Pseudomonas aeruginosa [19] | Escherichia coli [20] | Pseudomonas aeruginosa [21] | Pseudomonas aeruginosa [22] | Staphylococcus aureus [23]

N#CC1=C(N)Oc2ccc3ccccc3c2C1c1ccc2c(c1)OCO2 (centres undefined)
Resistant: Pseudomonas aeruginosa [1] | Staphylococcus aureus [2] | Escherichia coli [3] | Escherichia coli [4] | Staphylococcus aureus [5] | Staphylococcus aureus [6] | Escherichia coli [7] | Escherichia coli [8] | Escherichia coli [9] | Staphylococcus aureus [10] | Escherichia coli [11] | Staphylococcus aureus [12] | Pseudomonas aeruginosa [13] | Staphylococcus aureus [14] | Pseudomonas aeruginosa [15] | Staphylococcus aureus [16] | Pseudomonas aeruginosa [17] | Escherichia coli [18] | Pseudomonas aeruginosa [19] | Escherichia coli [20] | Pseudomonas aeruginosa [21] | Pseudomonas aeruginosa [22] | Staphylococcus aureus [23]

N#CC1=C(N)Oc2cc(O)ccc2C1c1ccc2c(c1)OCO2 (centres undefined)
Resistant: Pseudomonas aeruginosa [1] | Staphylococcus aureus [2] | Escherichia coli [3] | Escherichia coli [4] | Staphylococcus aureus [5] | Staphylococcus aureus [6] | Escherichia coli [7] | Escherichia coli [8] | Escherichia coli [9] | Staphylococcus aureus [10] | Escherichia coli [11] | Staphylococcus aureus [12] | Pseudomonas aeruginosa [13] | Staphylococcus aureus [14] | Pseudomonas aeruginosa [15] | Staphylococcus aureus [16] | Pseudomonas aeruginosa [17] | Escherichia coli [18] | Pseudomonas aeruginosa [19] | Escherichia coli [20] | Pseudomonas aeruginosa [21] | Pseudomonas aeruginosa [22] | Staphylococcus aureus [23]

N#CC1=C(N)Oc2cc(O)ccc2C1c1ccccc1 (centres undefined)
Resistant: Pseudomonas aeruginosa [1] | Staphylococcus aureus [2] | Escherichia coli [3] | Escherichia coli [4] | Staphylococcus aureus [5] | Staphylococcus aureus [6] | Escherichia coli [7] | Escherichia coli [8] | Escherichia coli [9] | Staphylococcus aureus [10] | Escherichia coli [11] | Staphylococcus aureus [12] | Pseudomonas aeruginosa [13] | Staphylococcus aureus [14] | Pseudomonas aeruginosa [15] | Staphylococcus aureus [16] | Pseudomonas aeruginosa [17] | Escherichia coli [18] | Pseudomonas aeruginosa [19] | Pseudomonas aeruginosa [24] | Escherichia coli [20] | Pseudomonas aeruginosa [21] | Pseudomonas aeruginosa [22] | Staphylococcus aureus [23]

N#CC1=C(N)Oc2ccc3ccccc3c2C1n1ccc2ccccc21 (centres undefined)
Resistant: Pseudomonas aeruginosa [1] | Staphylococcus aureus [2] | Escherichia coli [3] | Escherichia coli [4] | Staphylococcus aureus [5] | Staphylococcus aureus [6] | Escherichia coli [7] | Escherichia coli [8] | Escherichia coli [9] | Staphylococcus aureus [10] | Escherichia coli [11] | Staphylococcus aureus [12] | Pseudomonas aeruginosa [13] | Staphylococcus aureus [14] | Pseudomonas aeruginosa [15] | Staphylococcus aureus [16] | Pseudomonas aeruginosa [17] | Escherichia coli [18] | Pseudomonas aeruginosa [19] | Escherichia coli [20] | Pseudomonas aeruginosa [21] | Pseudomonas aeruginosa [22] | Staphylococcus aureus [23]

N#CC1=C(N)Oc2ccc3ccccc3c2C1c1ccccc1 (centres undefined)
Resistant: Pseudomonas aeruginosa [1] | Staphylococcus aureus [2] | Escherichia coli [3] | Escherichia coli [4] | Staphylococcus aureus [5] | Staphylococcus aureus [6] | Escherichia coli [7] | Escherichia coli [8] | Escherichia coli [9] | Staphylococcus aureus [10] | Escherichia coli [11] | Staphylococcus aureus [12] | Pseudomonas aeruginosa [13] | Staphylococcus aureus [14] | Pseudomonas aeruginosa [15] | Staphylococcus aureus [16] | Pseudomonas aeruginosa [17] | Escherichia coli [18] | Pseudomonas aeruginosa [19] | Escherichia coli [20] | Pseudomonas aeruginosa [21] | Pseudomonas aeruginosa [22] | Staphylococcus aureus [23]

N#CC1=C(N)Oc2cc(O)ccc2C1c1cc2ccccc2nc1Cl (centres undefined)
Resistant: Pseudomonas aeruginosa [1] | Staphylococcus aureus [2] | Escherichia coli [3] | Escherichia coli [4] | Staphylococcus aureus [5] | Staphylococcus aureus [6] | Escherichia coli [7] | Escherichia coli [8] | Escherichia coli [9] | Staphylococcus aureus [10] | Escherichia coli [11] | Staphylococcus aureus [12] | Pseudomonas aeruginosa [13] | Staphylococcus aureus [14] | Pseudomonas aeruginosa [15] | Staphylococcus aureus [16] | Pseudomonas aeruginosa [17] | Pseudomonas aeruginosa [19] | Escherichia coli [20] | Pseudomonas aeruginosa [21] | Pseudomonas aeruginosa [22] | Staphylococcus aureus [23]

CC1(C)S[C@@H]2[C@H](NC(=O)[C@H](N)c3ccccc3)C(=O)N2[C@H]1C(=O)O
Resistant: Pseudomonas aeruginosa [1] | Staphylococcus aureus [2] | Staphylococcus aureus [6] | Escherichia coli [7] | Escherichia coli [9] | Staphylococcus aureus [10] | Staphylococcus aureus [12] | Pseudomonas aeruginosa [15] | Pseudomonas aeruginosa [17] | Pseudomonas aeruginosa [19] | Escherichia coli [20]

N#CC1=C(N)Oc2ccc3ccccc3c2C1c1cc2ccccc2nc1Cl (centres undefined)
Resistant: Pseudomonas aeruginosa [1] | Staphylococcus aureus [2] | Escherichia coli [3] | Escherichia coli [4] | Staphylococcus aureus [5] | Staphylococcus aureus [6] | Escherichia coli [7] | Escherichia coli [8] | Escherichia coli [9] | Staphylococcus aureus [10] | Escherichia coli [11] | Staphylococcus aureus [12] | Pseudomonas aeruginosa [13] | Pseudomonas aeruginosa [15] | Pseudomonas aeruginosa [17] | Escherichia coli [18] | Staphylococcus aureus [25] | Pseudomonas aeruginosa [19] | Escherichia coli [20] | Pseudomonas aeruginosa [21] | Pseudomonas aeruginosa [22] | Staphylococcus aureus [23]
